Test results taken from ChEMBL document CHEMBL1158511, “Tricyclic dihydroquinazolinones as novel 5-HT2C selective and orally efficacious anti-obesity agents” (Bioorg Med Chem Lett, 2010).

Experiments:
[1] = molecular target: T1, 5-hydroxytryptamine receptor 2B (Homo sapiens, UniProt P41595); test: Agonist activity at human recombinant 5HT2B receptor expressed in HEK293E cells by FLIPR assay; format: functional, cell-based
In short: (§1)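 Calcium mobilization measured by FLIPR in HEK293E cells expressing human 5-HT2A, 5-HT2B or 5-HT2C receptor. Values are means of ≥2 independent 12-point dose-response curves (n ≥4 where SD is given). mCPP is the positive control.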

[2] = molecular target: T2, 5-hydroxytryptamine receptor 2A (Homo sapiens, UniProt P28223); test: Displacement of [125I]DOI from human recombinant 5HT2A receptor expressed in HEK293E cells; format: cell-based
T2 sequence (P28223 whole entry): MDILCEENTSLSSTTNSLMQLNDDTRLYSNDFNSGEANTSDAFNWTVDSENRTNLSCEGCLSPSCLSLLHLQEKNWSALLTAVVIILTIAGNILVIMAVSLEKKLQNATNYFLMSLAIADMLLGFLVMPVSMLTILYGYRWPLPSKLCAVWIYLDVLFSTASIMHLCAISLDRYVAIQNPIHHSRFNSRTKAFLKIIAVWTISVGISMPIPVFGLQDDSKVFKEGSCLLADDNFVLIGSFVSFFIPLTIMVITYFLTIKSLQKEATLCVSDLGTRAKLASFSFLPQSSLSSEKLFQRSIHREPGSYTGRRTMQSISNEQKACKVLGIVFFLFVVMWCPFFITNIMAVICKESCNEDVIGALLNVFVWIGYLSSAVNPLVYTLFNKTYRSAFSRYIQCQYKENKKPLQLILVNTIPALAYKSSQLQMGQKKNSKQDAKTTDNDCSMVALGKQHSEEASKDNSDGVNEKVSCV
In short: (§2)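 Radioligand binding with [125I]DOI at the human 5-HT2C or 5-HT2A receptor. Ki is the mean of ≥2 independent 12-point dose-response curves (n ≥4 where SD is given).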

[3] = molecular target: T2, 5-hydroxytryptamine receptor 2A; test: Agonist activity at human recombinant 5HT2A receptor expressed in HEK293E cells by FLIPR assay; format: functional, cell-based; in short: as §1
[4] = Half life in Sprague-Dawley rat at 1 mg/kg, iv; format: ADME, organism-based; set-up: dose 1 mg/kg, route intravenous; settings: in vivo
In short: (§3)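 Male Sprague–Dawley rats were dosed at 1 mpk iv and po. Values are means of 3 animals per route.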

[5] = Half life in Sprague-Dawley rat at 1 mg/kg, po; format: ADME, organism-based; set-up: dose 1 mg/kg, route oral; settings: in vivo; in short: as §3
[6] = Clearance in Sprague-Dawley rat at 1 mg/kg, iv; format: ADME, organism-based; set-up: dose 1 mg/kg, route intravenous; settings: in vivo; in short: as §3
[7] = Volume of distribution at steady state in Sprague-Dawley rat at 1 mg/kg, iv; format: ADME, organism-based; set-up: dose 1 mg/kg, route intravenous; settings: in vivo, read-out: Vdss; in short: as §3
[8] = Tmax in Sprague-Dawley rat at 1 mg/kg, po; format: ADME, organism-based; set-up: dose 1 mg/kg, route oral; settings: in vivo
In short: (§4)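 Male Sprague–Dawley rats were dosed po only at 1 or 10 mpk. Values are means of 2 animals. AUC was collected over 4 h. Plasma and total brain levels were taken at 4 h post dose.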

[9] = Cmax in Sprague-Dawley rat at 1 mg/kg, po; format: ADME, organism-based; set-up: dose 1 mg/kg, route oral; settings: in vivo; in short: as §4
[10] = AUC (0 to infinity) in Sprague-Dawley rat at 1 mg/kg, iv; format: ADME, organism-based; set-up: time infinity, dose 1 mg/kg, route intravenous; settings: plasma; in short: as §3
[11] = AUC (0 to infinity) in Sprague-Dawley rat at 1 mg/kg, po; format: ADME, organism-based; set-up: time infinity, dose 1 mg/kg, route oral; settings: plasma; in short: as §3
[12] = Oral bioavailability in Sprague-Dawley rat at 1 mg/kg; format: ADME, organism-based; settings: in vivo; in short: as §3
[13] = Tmax in Sprague-Dawley rat at 10 mg/kg, po; format: ADME, organism-based; set-up: dose 10 mg/kg, route oral; settings: in vivo; in short: as §4
[14] = Cmax in Sprague-Dawley rat at 10 mg/kg, po; format: ADME, organism-based; set-up: dose 10 mg/kg, route oral; settings: in vivo; in short: as §4
[15] = AUC in Sprague-Dawley rat at 1 mg/kg, po after 4 hrs; format: ADME, organism-based; set-up: time < 4 hr, dose 1 mg/kg, route oral; settings: plasma; in short: as §4
[16] = AUC in Sprague-Dawley rat at 10 mg/kg, po after 4 hrs; format: ADME, organism-based; set-up: time < 4 hr, dose 10 mg/kg, route oral; settings: plasma; in short: as §4
[17] = Plasma concentration in Sprague-Dawley rat at 1 mg/kg, po after 4 hrs; format: ADME, organism-based; set-up: dose 1 mg/kg, route oral; in short: as §4
[18] = Plasma concentration in Sprague-Dawley rat at 10 mg/kg, po after 4 hrs; format: ADME, organism-based; set-up: dose 10 mg/kg, route oral; in short: as §4
Brain [19] = test: Drug level in Sprague-Dawley rat brain at 1 mg/kg, po after 4 hrs; format: ADME, organism-based; set-up: dose 1 mg/kg, route oral; settings: in vivo; in short: as §4
Brain [20] = test: Drug level in Sprague-Dawley rat brain at 10 mg/kg, po after 4 hrs; format: ADME, organism-based; set-up: dose 10 mg/kg, route oral; settings: in vivo; in short: as §4
Rattus norvegicus [21] = test: Antiobesity activity in Sprague-Dawley rat assessed as reduction of food intake at 10 mg/kg, po after 20 hrs; format: functional; set-up: scale not given: the % may be the effect or the level left
Rattus norvegicus [22] = test: Antiobesity activity in Sprague-Dawley rat assessed as reduction of body weight at 30 mg/kg, po after 4 days; format: functional; set-up: scale not given: the % may be the effect or the level left
In short: (§5)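 Male Sprague–Dawley rats, about 240 g (n = 8), were dosed orally once daily for 4 days with compound or vehicle (14% propylene glycol, 1% tween, 85% water, v/v/v). Body weight, food and water intake were measured daily and compared with vehicle.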

Rattus norvegicus [23] = test: Antiobesity activity in Sprague-Dawley rat assessed as reduction of caloric intake at 30 mg/kg, po after 4 days; format: functional; set-up: scale not given: the % may be the effect or the level left; in short: as §5
Rattus norvegicus [24] = organism: Rattus norvegicus; test: Toxicity in Sprague-Dawley rat; format: organism-based; settings: in vivo
Cytochrome P450 2C19 = Cytochrome P450 2C19 (Homo sapiens, UniProt P33261); test: Inhibition of CYP2C19; format: ADME
Cytochrome P450 2D6 = Cytochrome P450 2D6 (Homo sapiens, UniProt P10635); test: Inhibition of CYP2D6; format: ADME
Chain of Cytochrome P450 2D6 (P10635 whole entry): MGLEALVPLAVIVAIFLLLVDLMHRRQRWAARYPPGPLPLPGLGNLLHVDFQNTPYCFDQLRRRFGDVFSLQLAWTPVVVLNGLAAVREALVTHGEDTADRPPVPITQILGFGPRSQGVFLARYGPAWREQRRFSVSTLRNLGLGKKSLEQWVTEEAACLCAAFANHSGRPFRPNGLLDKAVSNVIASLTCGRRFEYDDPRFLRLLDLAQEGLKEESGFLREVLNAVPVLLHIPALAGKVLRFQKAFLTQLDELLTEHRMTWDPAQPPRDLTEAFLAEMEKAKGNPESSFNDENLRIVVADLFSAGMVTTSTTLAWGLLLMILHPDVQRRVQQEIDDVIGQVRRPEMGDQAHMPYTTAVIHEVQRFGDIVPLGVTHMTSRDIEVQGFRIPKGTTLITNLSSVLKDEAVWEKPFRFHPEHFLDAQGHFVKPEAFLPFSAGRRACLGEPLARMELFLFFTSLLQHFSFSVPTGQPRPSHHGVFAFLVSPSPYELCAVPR

Cytochrome P450 3A4 = Cytochrome P450 3A4 (Homo sapiens, UniProt P08684); test: Inhibition of CYP3A4; format: ADME
Chain of Cytochrome P450 3A4 (P08684 whole entry): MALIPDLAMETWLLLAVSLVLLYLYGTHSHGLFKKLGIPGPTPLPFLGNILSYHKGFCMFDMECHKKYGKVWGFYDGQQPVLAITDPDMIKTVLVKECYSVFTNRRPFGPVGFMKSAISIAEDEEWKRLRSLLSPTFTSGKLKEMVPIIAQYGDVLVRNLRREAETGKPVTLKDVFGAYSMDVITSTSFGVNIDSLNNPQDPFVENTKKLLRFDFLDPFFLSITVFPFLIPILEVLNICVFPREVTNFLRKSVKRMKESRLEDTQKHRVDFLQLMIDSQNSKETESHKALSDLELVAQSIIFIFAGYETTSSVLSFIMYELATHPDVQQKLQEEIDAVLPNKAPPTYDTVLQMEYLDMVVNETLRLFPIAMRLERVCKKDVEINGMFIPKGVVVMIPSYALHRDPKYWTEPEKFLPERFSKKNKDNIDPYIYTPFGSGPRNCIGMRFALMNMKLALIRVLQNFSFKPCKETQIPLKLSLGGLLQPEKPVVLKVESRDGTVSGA

CYP1A2 = molecular target: T3, CYP1A2 (Homo sapiens, UniProt P05177); test: Inhibition of CYP1A2 at 10 uM; format: ADME
T3 sequence (P05177 whole entry): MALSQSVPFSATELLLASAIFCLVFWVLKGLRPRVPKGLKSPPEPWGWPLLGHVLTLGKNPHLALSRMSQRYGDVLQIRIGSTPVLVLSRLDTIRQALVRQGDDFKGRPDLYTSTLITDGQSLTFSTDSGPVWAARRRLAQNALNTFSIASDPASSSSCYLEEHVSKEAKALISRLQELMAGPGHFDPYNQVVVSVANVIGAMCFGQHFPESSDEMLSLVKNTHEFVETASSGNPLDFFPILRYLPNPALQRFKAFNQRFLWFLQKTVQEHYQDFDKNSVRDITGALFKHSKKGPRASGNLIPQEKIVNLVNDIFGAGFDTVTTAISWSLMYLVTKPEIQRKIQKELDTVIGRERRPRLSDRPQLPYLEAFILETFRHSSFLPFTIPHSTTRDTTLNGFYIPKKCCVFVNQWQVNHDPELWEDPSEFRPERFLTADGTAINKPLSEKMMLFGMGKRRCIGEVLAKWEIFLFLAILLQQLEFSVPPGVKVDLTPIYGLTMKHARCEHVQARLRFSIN

CYP2C9 = CYP2C9 (Homo sapiens, UniProt P11712); test: Inhibition of CYP2C9 at 10 uM; format: ADME
Chain of CYP2C9 (P11712 whole entry): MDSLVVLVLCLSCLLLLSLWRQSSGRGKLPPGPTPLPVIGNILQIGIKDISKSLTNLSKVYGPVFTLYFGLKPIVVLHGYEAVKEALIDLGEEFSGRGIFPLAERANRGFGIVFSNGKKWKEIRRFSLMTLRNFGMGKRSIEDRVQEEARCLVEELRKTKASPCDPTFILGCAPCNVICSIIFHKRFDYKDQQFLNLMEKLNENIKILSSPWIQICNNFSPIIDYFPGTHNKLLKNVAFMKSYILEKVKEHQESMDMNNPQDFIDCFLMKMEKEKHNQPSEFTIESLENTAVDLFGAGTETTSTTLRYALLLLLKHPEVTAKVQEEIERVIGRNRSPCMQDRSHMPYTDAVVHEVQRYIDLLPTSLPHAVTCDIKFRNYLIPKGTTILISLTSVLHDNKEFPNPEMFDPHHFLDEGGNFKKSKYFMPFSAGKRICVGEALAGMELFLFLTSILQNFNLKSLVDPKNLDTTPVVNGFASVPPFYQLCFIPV

CYP2C19 = CYP2C19 (Homo sapiens, UniProt P33261); test: Inhibition of CYP2C19 at 10 uM; format: ADME
Chain of CYP2C19 (P33261 whole entry): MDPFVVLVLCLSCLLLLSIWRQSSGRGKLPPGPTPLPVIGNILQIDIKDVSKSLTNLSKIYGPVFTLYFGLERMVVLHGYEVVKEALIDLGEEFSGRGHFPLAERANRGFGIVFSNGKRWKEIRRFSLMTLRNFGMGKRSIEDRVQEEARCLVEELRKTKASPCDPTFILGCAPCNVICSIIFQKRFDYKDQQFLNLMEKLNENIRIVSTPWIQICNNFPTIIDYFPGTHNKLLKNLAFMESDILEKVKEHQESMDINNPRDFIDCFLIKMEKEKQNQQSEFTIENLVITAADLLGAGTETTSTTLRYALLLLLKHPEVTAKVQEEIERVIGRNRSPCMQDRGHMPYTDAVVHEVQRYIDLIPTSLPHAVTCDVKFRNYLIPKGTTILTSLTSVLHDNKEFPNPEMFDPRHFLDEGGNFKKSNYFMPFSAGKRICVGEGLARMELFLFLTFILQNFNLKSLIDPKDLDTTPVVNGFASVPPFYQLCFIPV

CYP2D6 = CYP2D6 (Homo sapiens, UniProt P10635); test: Inhibition of CYP2D6 at 10 uM; format: ADME
Chain of CYP2D6 (P10635 whole entry): as the sequence (P10635 whole entry) above

CYP3A4 = CYP3A4 (Homo sapiens, UniProt P08684); test: Inhibition of CYP3A4 at 10 uM; format: ADME
Chain of CYP3A4 (P08684 whole entry): as the sequence (P08684 whole entry) above

hERG = hERG (Homo sapiens, UniProt Q12809); test: Inhibition of human ERG at 10 uM by patch clamp method
Chain of hERG (Q12809 whole entry): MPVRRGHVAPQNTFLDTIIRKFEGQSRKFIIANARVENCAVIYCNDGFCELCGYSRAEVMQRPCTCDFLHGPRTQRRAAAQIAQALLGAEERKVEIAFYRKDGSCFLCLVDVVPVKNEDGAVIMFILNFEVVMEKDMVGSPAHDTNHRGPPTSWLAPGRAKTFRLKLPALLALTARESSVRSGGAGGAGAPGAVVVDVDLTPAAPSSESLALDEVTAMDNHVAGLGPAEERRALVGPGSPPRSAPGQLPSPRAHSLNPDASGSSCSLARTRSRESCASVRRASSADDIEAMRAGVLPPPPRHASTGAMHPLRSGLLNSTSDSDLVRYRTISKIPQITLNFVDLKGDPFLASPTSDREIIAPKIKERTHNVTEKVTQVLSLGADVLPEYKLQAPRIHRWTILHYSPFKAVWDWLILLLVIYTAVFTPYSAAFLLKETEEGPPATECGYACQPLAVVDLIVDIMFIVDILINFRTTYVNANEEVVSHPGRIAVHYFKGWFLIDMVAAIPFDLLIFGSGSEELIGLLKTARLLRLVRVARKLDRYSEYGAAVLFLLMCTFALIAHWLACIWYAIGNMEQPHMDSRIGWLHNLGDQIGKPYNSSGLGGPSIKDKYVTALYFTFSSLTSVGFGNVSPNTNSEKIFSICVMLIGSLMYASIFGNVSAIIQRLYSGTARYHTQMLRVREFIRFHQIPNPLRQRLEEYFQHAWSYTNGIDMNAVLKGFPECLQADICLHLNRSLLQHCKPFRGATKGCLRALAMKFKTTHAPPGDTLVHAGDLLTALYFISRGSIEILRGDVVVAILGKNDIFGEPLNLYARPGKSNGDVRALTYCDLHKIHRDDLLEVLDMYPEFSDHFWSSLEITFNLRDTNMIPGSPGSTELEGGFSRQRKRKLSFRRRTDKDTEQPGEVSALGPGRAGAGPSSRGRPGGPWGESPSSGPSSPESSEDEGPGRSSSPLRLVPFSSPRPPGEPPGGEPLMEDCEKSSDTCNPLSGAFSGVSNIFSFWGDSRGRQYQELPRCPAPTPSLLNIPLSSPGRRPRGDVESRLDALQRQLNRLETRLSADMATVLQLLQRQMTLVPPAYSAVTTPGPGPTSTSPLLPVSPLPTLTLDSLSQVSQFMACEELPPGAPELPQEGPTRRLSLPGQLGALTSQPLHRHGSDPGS

Cytochrome P450 1A2 = molecular target: T4, Cytochrome P450 1A2 (Homo sapiens, UniProt P05177); test: Inhibition of CYP1A2; format: ADME
T4 sequence (P05177 whole entry): T3 sequence (P05177 whole entry)

Cytochrome P450 2C9 = Cytochrome P450 2C9 (Homo sapiens, UniProt P11712); test: Inhibition of CYP2C9; format: ADME
Chain of Cytochrome P450 2C9 (P11712 whole entry): as the sequence (P11712 whole entry) above

[25] = molecular target: T5, 5-hydroxytryptamine receptor 2C (Homo sapiens, UniProt P28335); test: Displacement of [125I]DOI from human recombinant 5HT2C receptor expressed in HEK293E cells; format: cell-based; in short: as §2
T5 sequence (P28335 whole entry): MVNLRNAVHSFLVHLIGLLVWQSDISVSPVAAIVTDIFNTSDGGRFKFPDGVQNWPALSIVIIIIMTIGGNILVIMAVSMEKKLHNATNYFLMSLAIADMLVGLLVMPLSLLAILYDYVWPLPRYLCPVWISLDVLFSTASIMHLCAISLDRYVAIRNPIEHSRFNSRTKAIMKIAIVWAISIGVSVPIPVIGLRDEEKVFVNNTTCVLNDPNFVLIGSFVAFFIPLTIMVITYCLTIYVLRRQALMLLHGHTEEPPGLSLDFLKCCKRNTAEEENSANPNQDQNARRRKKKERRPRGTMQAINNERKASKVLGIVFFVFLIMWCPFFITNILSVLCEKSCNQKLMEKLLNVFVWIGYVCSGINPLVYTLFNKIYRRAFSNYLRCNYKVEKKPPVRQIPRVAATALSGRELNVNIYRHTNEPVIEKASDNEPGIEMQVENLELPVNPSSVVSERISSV

[26] = molecular target: T5, 5-hydroxytryptamine receptor 2C; test: Agonist activity at human recombinant 5HT2C receptor expressed in HEK293E cells by FLIPR assay; format: functional, cell-based; in short: as §1
[27] = molecular target: T1, 5-hydroxytryptamine receptor 2B; test: Displacement of [3H]LSD from human recombinant 5HT2B receptor expressed in HEK293E cells

T1 sequence (P41595 whole entry): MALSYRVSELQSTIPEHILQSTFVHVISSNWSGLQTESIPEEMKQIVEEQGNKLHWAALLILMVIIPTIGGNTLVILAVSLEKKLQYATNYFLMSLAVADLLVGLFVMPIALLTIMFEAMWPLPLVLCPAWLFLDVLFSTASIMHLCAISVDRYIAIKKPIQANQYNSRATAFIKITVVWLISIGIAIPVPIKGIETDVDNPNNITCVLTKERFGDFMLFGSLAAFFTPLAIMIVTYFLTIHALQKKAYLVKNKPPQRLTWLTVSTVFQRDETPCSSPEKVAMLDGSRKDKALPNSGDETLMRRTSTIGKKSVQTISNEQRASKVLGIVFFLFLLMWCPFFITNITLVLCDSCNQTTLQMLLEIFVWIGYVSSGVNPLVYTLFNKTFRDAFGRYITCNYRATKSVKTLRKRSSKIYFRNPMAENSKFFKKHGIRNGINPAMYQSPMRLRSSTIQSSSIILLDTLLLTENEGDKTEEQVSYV

Cc1cccc2c1C(=O)NC1CNCCN21 (single isomer, unassigned; (+))
EC50 [1]: > 10000 nM | Ki [2]: 229 nM | EC50 [3]: > 10000 nM | half-life [4]: 54 min | half-life [5]: 150 min | clearance [6]: 27 mL/min/kg | Vd [7]: 1.3 L/kg | Tmax [8]: 60 min | Cmax [9]: 293 nM | AUC(0-inf) [10]: 2.34 µM·h | AUC(0-inf) [11]: 1.15 µM·h | bioavailability [12]: 49% | Tmax [13]: 30 min | Cmax [14]: 5380 nM | AUC at 4 h [15]: 1.04 µM·h | AUC at 4 h [16]: 1.24 µM·h | concentration at 4 h [17]: 219 nM | concentration at 4 h [18]: 2120 nM | Drug uptake (Brain [19]): 326 nmol/kg | Drug uptake (Brain [20]): 3010 nmol/kg | Activity (Rattus norvegicus [21]): 22% | Activity (Rattus norvegicus [22]): 4.1% | Activity (Rattus norvegicus [23]): 16% | Activity (Rattus norvegicus [24]): Non-toxic | IC50 (Cytochrome P450 2C19): > 40000 nM | IC50 (Cytochrome P450 2D6): > 40000 nM | IC50 (Cytochrome P450 3A4): > 40000 nM | inhibition at 10 µM (CYP1A2): > 50% | inhibition at 10 µM (CYP2C9): > 50% | inhibition at 10 µM (CYP2C19): > 50% | inhibition at 10 µM (CYP2D6): > 50% | inhibition at 10 µM (CYP3A4): > 50% | inhibition at 10 µM (hERG): 37% | IC50 (Cytochrome P450 1A2): > 40000 nM | IC50 (Cytochrome P450 2C9): > 40000 nM | Ki [25]: 89 nM | EC50 [26]: 45 nM | Ki [27]: 8.6 nM
